ABHD5-PLIN5 inh = blocks binding of human ABHD5 to perilipin-5; Q00G26+Q8WTS1; Split G. princeps luciferase complementation, luminescence, 4 h; inhibition, % at 4 µM; 360,000 compounds, 0.78% hits;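 active = inhibition above the mean inhibition across every tested compound plus 3 SD, cut at about 22% in these data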
Beta2AR agonist = activates human beta-2 adrenergic receptor causing internalization; P07550; Am2.2-beta2AR cells, FAP receptor internalization, flow cytometry; response, % (no concentration beside the values); 340,000 compounds, 0.43% hits; AID 504454;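 active = response above a set limit, near 3 SD of response in nonfluorescent compounds, cut at about 42% in these data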
Target sequence (P07550 whole entry, looked up): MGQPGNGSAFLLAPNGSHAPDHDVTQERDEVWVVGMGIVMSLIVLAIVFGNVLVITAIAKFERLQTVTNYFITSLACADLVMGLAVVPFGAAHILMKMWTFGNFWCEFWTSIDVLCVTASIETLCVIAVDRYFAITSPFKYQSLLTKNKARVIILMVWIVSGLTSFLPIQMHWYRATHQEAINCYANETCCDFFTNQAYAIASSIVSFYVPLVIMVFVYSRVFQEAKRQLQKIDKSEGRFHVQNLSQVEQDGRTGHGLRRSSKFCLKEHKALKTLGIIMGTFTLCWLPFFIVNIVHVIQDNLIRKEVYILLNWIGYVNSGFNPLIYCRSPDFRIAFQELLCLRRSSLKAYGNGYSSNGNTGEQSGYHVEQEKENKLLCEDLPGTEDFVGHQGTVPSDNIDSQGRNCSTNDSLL
GRK2 inh = blocks RNA aptamer binding to human GRK2; P25098; 330,000 compounds, 0.59% hits; inhibition of aptamer binding, % at 10 µM; bead flow cytometry, FAM-aptamer displacement from GRK2;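 active = inhibition of aptamer binding above 40%, roughly 3 SD of noise, on plates passing a quality check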;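 also: median bead fluorescence of bound FAM aptamer so fluorescent compounds give negative values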
SENP1 FRET inh = SENP1 (human) catalytic domain inhibition; Q9P0U3; recombinant SENP1 catalytic domain, CyPet-SUMO1-YPet FRET cleavage; inhibition, % at 10 µM; 360,000 compounds, 0.21% hits;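 active = inhibition at least 30% at 10 µM, raw YFP signal under a set limit, fluorescence ratio 0.5 to 1.5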
Target sequence (Q9P0U3 419-644 limits assumed): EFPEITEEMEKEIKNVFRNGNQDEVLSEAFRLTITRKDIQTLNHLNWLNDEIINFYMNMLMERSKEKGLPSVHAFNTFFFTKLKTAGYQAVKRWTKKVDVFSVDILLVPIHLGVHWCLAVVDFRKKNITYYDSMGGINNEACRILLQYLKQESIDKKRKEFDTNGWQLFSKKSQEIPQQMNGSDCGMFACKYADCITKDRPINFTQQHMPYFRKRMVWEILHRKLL
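Assay system – human recombinant His6-tagged SENP1 catalytic domain enzyme · Input – SENP1 enzyme, 20 pM final · Buffer or medium – Tris pH 8 buffer plus EDTA, NaCl, BME, BSA, NP40, catalase · Schedule – 50 min reaction at room temperature · Technique – FRET read of cyan and yellow fluorescence · Control set – no-enzyme wells low, DMSO-plus-enzyme wells high control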
NadD inh = blocks S. aureus nicotinate mononucleotide adenylyltransferase; purified NadD enzyme, colorimetric absorbance read-out; AID 602399; 360,000 compounds, 0.78% hits; inhibition, % at 20 µM; in the data active = inhibition above about 26%
Large screens that a line does not name were inactive. Compounds with a hit are over-represented: about 2.5% of the library has one in this group of screens.

C/C(=C\C(=O)c1ccc(Br)cc1)NCc1ccc(C)cc1	none
COC1=C/C(=C/c2c(N)n3nc(-c4ccc(C)cc4)sc3nc2=O)C=CC1=O	NadD inh 35 (no result: GRK2 inh)
O=C(NCCc1ccccc1F)C1C(=O)Nc2ccccc2C(=O)N1C1CCCCC1 (centres undefined)	none (no result: Beta2AR agonist, GRK2 inh, NadD inh)
CCCOc1ccc(C(=O)CCC(=O)OCC(=O)Nc2ccc(OCC)cc2)cc1	GRK2 inh 85 (no result: ABHD5-PLIN5 inh, Beta2AR agonist, SENP1 FRET inh, NadD inh)
CC(C)c1ccc(NC(=O)C2C3C=CC(CC3)C2C(=O)O)cc1 (centres undefined)	none
COc1cc(C(=O)NNC(=O)CCOc2cccc(Br)c2)cc(OC)c1OC	none
Cc1ccc(NS(=O)(=O)c2ccc(Cl)c(N=Nc3c(O)[nH]c(=O)[nH]c3=O)c2)cc1Cl	NadD inh 30.8
CSc1ccc(C2=C/C(=C3/SC(=S)NC3=O)c3ccccc3O2)cc1	NadD inh 37.9 (no result: GRK2 inh)
CC1CCCC(C)N1C(=O)Cn1cc(/C=C2/C(=O)Nc3ccccc32)c2ccccc21 (centres undefined)	NadD inh 34
CCOCCCNC(=O)/C(C#N)=C/c1cc(Br)c(O)c(Br)c1	none (no result: GRK2 inh)
COc1ccc2cc3c(N)nn(C(=O)c4ccc(Cl)c([N+](=O)[O-])c4)c3nc2c1	GRK2 inh 57
CCOC(=O)C(=O)Nc1nc(-c2ccccc2)c(-c2ccccc2)o1	none
COc1ccc(-c2nn(-c3ccccc3)cc2/C=C/C(=O)OCC(=O)Nc2ccc(C#N)cc2)cc1	Beta2AR agonist 55.1
CCOC(=O)C1=C(Cc2ccc(OC)cc2)C(=O)c2ccccc2C1=O	SENP1 FRET inh 40 (no result: GRK2 inh)
CCOC(=O)Nc1ccc2c(c1)N(C(=O)CCN(CC)CC)c1ccccc1CC2	none
O=C(/C=C/c1ccco1)NC(=S)Nc1ccc(N2CCCC2)cc1	Beta2AR agonist 44
Cc1cc2cc(CNC(=O)c3ccc(S(=O)(=O)N4CCCC4)cc3)ccc2n1C	none
COC(=O)C=C1CCC2C3CCC4=CC(=O)CCC4(C)C3C(=O)CC12C (centres undefined)	Beta2AR agonist 94 (no result: GRK2 inh)
Clc1ccc2c(N/N=C/c3cccnc3)ccnc2c1	none
COc1ccc(C2Nc3cccc4cccc(c34)N2)cc1	NadD inh 39
CCCNC(=O)CN1C(=O)c2ccccc2Sc2ncccc21	none
O=C(O)CCN1C(=O)/C(=C\c2ccc(OCc3ccccc3)c(OCc3ccccc3)c2)SC1=S	NadD inh 31
CNCc1ccccc1Sc1ccc(O)c(O)c1	ABHD5-PLIN5 inh 23.0
CCCN=C1N(CC)C[C@@H]2[C@@H]3C(=O)N(C)C(=O)[C@@H]3[C@](C)(C(=O)OC)N12	none
CCCCCC/C=C/c1ccc(OC)c([C@H]2[C@H]3C=CC[C@@H](C)[C@@H]3C(=O)N2Cc2ccccc2)c1	none
CN(C)c1nc(Oc2ccc(N)cc2)nc(N(C)C)n1	Beta2AR agonist 77
Cc1ccc(C2NC(=O)c3ccccc3N2)c(C)c1 (centres undefined)	none (no result: GRK2 inh)
CC(C)(C)OC(=O)N(Cc1ccccc1)Cc1ccccc1OCc1ccc(NC(=O)C2CCC2)cc1	none (no result: GRK2 inh)
Cc1cc(C)c(S(=O)(=O)/N=C2/C=C(SCC(=O)O)C(=O)c3ccccc32)cc1C	NadD inh 48 (no result: GRK2 inh)
Cc1ccc(-c2nn(-c3ccccc3)cc2C2CC(c3cccs3)=NN2C(=O)CCCC(=O)O)cc1 (centres undefined)	Beta2AR agonist 69
Oc1ccc(/C=N/NC(=S)Nc2cccnc2)c(O)c1O	Beta2AR agonist 67.3 (no result: GRK2 inh)
CCOC(=O)c1ccc(NC(=O)c2ccccc2[N+](=O)[O-])cc1	none
CCOC(=O)C1=C(C)Nc2ccccc2N/C1=N\S(=O)(=O)c1ccccc1	none (no result: GRK2 inh)
CCOC(=O)C1=C(COC(=O)CCc2ccccc2)NC(=O)NC1C (centres undefined)	none
Oc1cccc2cc3cccc(O)c3c(O)c12	NadD inh 70
C=C1C(=O)C=C2CN(C(=O)c3ccccc3)[C@@](Cc3ccc(F)cc3)(C(=O)OC)[C@@H]12	ABHD5-PLIN5 inh 75, Beta2AR agonist 79
O=C(c1[nH]c(C(F)(F)F)nc1-c1ccccc1)N1CCC(C(O)(c2ccccc2)c2ccccc2)CC1	none (no result: Beta2AR agonist, GRK2 inh)
CC12CC(=O)C3C(CCC4=CC(=O)CCC43C)C1CC=C2CC(=O)O (centres undefined)	none (no result: GRK2 inh)
C#CCOCCOCCOCCNc1nc(N2CCN(C(=O)CCCCCCCCCCNC(=O)[C@H](CCCCN)n3cc(CCO)nn3)CC2)nc(N2CCN(C(=O)CCCCCCCCCCNC(=O)[C@H](CCCCN)n3cc(CCCC(=O)O)nn3)CC2)n1	none
O=C(O)c1cccc(N2C(=O)c3cc([N+](=O)[O-])cc4cc([N+](=O)[O-])cc(c34)C2=O)c1	none
O=C(CCN1C(=O)/C(=C\C=C\c2ccccc2)SC1=S)Nc1ccc(C(=O)O)cc1	none
Cc1ccc2cc(CN(Cc3ccc4c(c3)OCO4)Cc3nnnn3Cc3ccco3)c(=O)[nH]c2c1	none
COc1cc(OC)c(OC)cc1CNC(=O)c1cc(=O)[nH]c2ccccc12	none
COc1ccc(NC(=O)C2(C)Cc3c(-c4ccc(NC(C)=O)cc4)ccnc3O2)cc1OC (centres undefined)	none (no result: Beta2AR agonist, GRK2 inh)
COc1ccc2c(c1)C(=O)N(c1ccc(C)cc1C)C(=O)C2(C)C	none
O=C(NCCCn1ccnc1)/C(=C\c1cccnc1)NC(=O)c1cccc(Br)c1	GRK2 inh 66
O=C(O)CCCNc1cc(N2CCC3(CC2)OCCO3)c2noc3c2c1C(=O)c1ccccc1-3	none (no result: ABHD5-PLIN5 inh, Beta2AR agonist, SENP1 FRET inh, NadD inh)
CC(C)c1c(C(=O)N/N=C/c2ccccc2OCc2c(F)cccc2Cl)nnn1-c1nonc1N	none
Cc1cnc(C(=O)OCC(=O)c2ccccc2)cn1	none
CCOC(=O)c1[nH]cnc1N=Nc1c(O)ccc2ccccc12	SENP1 FRET inh 62
O=C(Nc1ccc(Cl)c(S(=O)(=O)N2CCOCC2)c1)c1ccc(Cl)nc1	none (no result: GRK2 inh)
COc1ccc(NC2=C(NCCO)C(=O)c3ccccc3C2=O)cc1	Beta2AR agonist 66
CCOc1ccc2nc3cc(NCc4ccc(OC)cc4)ccc3c(N)c2c1	NadD inh 47
Cn1c(=O)cc(OCC(=O)NCc2ccccn2)c2ccccc21	ABHD5-PLIN5 inh 73
Cc1cc(C(=O)c2ccc(C(C)(C)C)cc2)c(NC(=O)CCl)s1	Beta2AR agonist 96
O=C(O)CN1C(=O)/C(=C\c2cn(-c3ccccc3)nc2-c2ccccc2)SC1=S	NadD inh 31

Screening results from PubChem.
